# In ChEMBL document CHEMBL1154598, “7-Hydroxy-benzopyran-4-one derivatives: a novel pharmacophore of peroxisome proliferator-activated receptor alpha and -gamma (PPARalpha and gamma) dual agonists” (J Med Chem, 2009):
# Active and inactive are the calls of the source. The rule behind the calls is not given here.
# Experiments:
# [1] = target: T1, Peroxisome proliferator-activated receptor gamma (Homo sapiens) (UniProt P37231); experiment: Agonist activity at human PPARgamma expressed in HEK293 cells co-transfected with PPRE assessed as beta-galactosidase signal at 25 uM after 48 hrs by reporter gene assay relative to control; format: functional, cell-based
# T1 sequence (whole entry): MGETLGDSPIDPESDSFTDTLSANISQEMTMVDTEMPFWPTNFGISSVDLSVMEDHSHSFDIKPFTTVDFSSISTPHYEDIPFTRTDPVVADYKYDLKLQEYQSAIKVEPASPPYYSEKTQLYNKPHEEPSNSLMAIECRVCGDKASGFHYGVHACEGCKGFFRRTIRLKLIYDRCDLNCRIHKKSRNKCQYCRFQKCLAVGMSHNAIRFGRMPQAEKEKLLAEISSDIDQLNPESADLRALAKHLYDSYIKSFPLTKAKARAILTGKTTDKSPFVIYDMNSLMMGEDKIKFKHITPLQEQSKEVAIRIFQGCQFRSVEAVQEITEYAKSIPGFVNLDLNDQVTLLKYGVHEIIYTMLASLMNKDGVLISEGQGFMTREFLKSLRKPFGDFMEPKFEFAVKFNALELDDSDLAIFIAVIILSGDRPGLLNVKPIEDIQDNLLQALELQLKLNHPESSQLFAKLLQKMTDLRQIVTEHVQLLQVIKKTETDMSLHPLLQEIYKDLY
# In short: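 HEK293 cells were transfected with FuGENE 6 using a PPRE-luciferase reporter, pSG5-hPPARγ1 and a β-galactosidase control plasmid. After 24 h they were replated at 5 × 10⁴ cells/well, attached overnight, then treated for 48 h with 0.1% DMSO as vehicle. Luciferase was read, normalized to the β-gal signal and reported as fold activation over vehicle. Mean of two experiments in triplicate.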
# [2] = target: T2, Peroxisome proliferator-activated receptor alpha (Homo sapiens) (UniProt Q07869); experiment: Agonist activity at human PPARalpha expressed in HEK293 cells co-transfected with PPRE assessed as beta-galactosidase signal at 25 uM after 48 hrs by reporter gene assay relative to control; format: functional, cell-based
# T2 sequence (whole entry): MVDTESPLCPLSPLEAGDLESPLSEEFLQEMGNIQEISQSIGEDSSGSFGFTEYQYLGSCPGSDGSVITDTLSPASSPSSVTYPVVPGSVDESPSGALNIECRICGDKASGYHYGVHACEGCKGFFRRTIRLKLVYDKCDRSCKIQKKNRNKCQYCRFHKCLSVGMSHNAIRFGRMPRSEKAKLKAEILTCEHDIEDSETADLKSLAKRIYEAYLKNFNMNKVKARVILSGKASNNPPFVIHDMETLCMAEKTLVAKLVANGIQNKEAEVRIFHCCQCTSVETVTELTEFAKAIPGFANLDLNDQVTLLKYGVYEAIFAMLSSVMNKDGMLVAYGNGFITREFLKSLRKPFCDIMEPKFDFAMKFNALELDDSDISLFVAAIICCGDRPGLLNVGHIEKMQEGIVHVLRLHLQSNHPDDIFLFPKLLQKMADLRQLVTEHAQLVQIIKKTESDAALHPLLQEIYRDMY
# In short: (§1)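 Human PPARα transactivation in HEK293 cells grown in DMEM/F-12 with 10% heat-inactivated FBS. Cells were transfected with FuGENE 6 using a PPRE-luciferase reporter, pBI-G-hPPARα and a β-galactosidase control plasmid. After 24 h they were replated at 5 × 10⁴ cells/well, attached overnight, then dosed for 48 h with 0.1% DMSO as vehicle. Luciferase was normalized to β-gal and expressed as fold over vehicle. Two experiments, each in triplicate.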
# [3] = target: T2, Peroxisome proliferator-activated receptor alpha (Homo sapiens); experiment: Agonist activity at human PPARalpha expressed in HEK293 cells co-transfected with PPRE assessed as beta-galactosidase signal at 40 uM after 48 hrs by reporter gene assay relative to control; format: functional, cell-based; in short: as §1
# [4] = target: T1, Peroxisome proliferator-activated receptor gamma (Homo sapiens); experiment: Agonist activity at PPARgamma expressed in mouse RAW264.7 cells assessed as beta-galactosidase signal at 10 uM by reporter gene assay relative to control; format: functional, cell-based
# [5] = Cytotoxicity against HEK293 cells assessed as viable cells at 100 uM after 48 hrs by aqueous one solution cell proliferation assay relative to control; format: cell-based; settings: human, read-out: Activity
# In short: (§2)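 HEK293 cells were seeded overnight, then exposed to 0–100 μM compound for 48 h at 37 °C in 5% CO₂. MTS reagent was added for a further 2 h and absorbance read at 490 nm. Viability is given as % relative to DMSO vehicle control. Two experiments, each in quadruplicate.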
# [6] = target: T3, Peroxisome proliferator-activated receptor gamma (Homo sapiens, UniProt P37231); experiment: Agonist activity at human PPARgamma assessed as luciferase activity by transactivation assay; format: functional
# T3 sequence (P37231 whole entry): T1 sequence (whole entry)
# In short: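 Transiently transfected HEK293 (PPRE-luciferase reporter plus pSG5-hPPARγ1 and β-gal control), compound exposure 48 h. EC50 is the ligand concentration giving half-maximal fold induction of β-gal-normalized luciferase, fitted by nonlinear regression. Means of three experiments.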
# [7] = target: T4, Peroxisome proliferator-activated receptor alpha (Homo sapiens, UniProt Q07869); experiment: Agonist activity at human PPARalpha assessed as luciferase activity by transactivation assay; format: functional
# T4 sequence (Q07869 whole entry): T2 sequence (whole entry)
# [8] = Cytotoxicity against HEK293 cells assessed as viable cells at 10 uM after 48 hrs by aqueous one solution cell proliferation assay relative to control; format: cell-based; settings: human, read-out: Activity; in short: as §2
# [9] = Cytotoxicity against HEK293 cells assessed as viable cells at 50 uM after 48 hrs by aqueous one solution cell proliferation assay relative to control; format: cell-based; settings: human, read-out: Activity; in short: as §2
Compound,fold change (FC) [1],fold change (FC) [2],fold change (FC) [3],further results
COc1c(F)cc(F)cc1-c1coc2cc(O)ccc2c1=O,7.5,,,
O=c1cc(-c2ccccc2)oc2cc(O)cc(O)c12,4,3.4,5.3,fold change (FC) [4]: 5.6
Oc1ccc(-c2n[nH]cc2-c2ccc(F)cc2)c(O)c1,1.7,,,
O=c1cc(-c2ccccc2O)oc2cc(O)ccc12,6.8,3.6,4.9,
O=C1C[C@@H](c2ccc(O)cc2)Oc2cc(O)cc(O)c21,1.7,1.2,1.7,
COc1ccc2c(=O)c(-c3ccc4c(c3)OCO4)coc2c1,25.2,2.2,2.4,
CN(CCOc1ccc(C[C@H](Nc2ccccc2C(=O)c2ccccc2)C(=O)O)cc1)c1ccccn1,,,,"viability at 48 h, 100 µM [5]: 33%"
CCc1cc2c(=O)c(-c3ccc4c(c3)OCO4)c(C)oc2cc1O,5.3,,,
O=c1c(O)c(-c2ccc(O)c(O)c2)oc2cc(O)cc(O)c12,1.3,,,
COc1ccc(-c2coc3cc(O)ccc3c2=O)c(OC)n1,,,,Activity [1]: inactive
COc1ccc(-c2oc3cc(O)ccc3c(=O)c2O)cc1OC,2.4,,,
COc1cc(-c2oc3cc(O)cc(O)c3c(=O)c2O)cc(OC)c1O,1.2,,,
COc1ccccc1-c1coc2cc(O)ccc2c1=O,1.6,,,
O=c1c(-c2ccc(F)cc2F)coc2cc(O)ccc12,13.8,,,
O=c1c(-c2cccc(OCc3ccccc3)c2)coc2cc(O)ccc12,,,,Activity [1]: inactive
COc1ccc(-c2cc(=O)c3c(O)cc(O)cc3o2)cc1O,7.3,2.8,3.8,
O=c1c(-c2cccc(F)c2)coc2cc(O)ccc12,4.1,,,
CCc1cc2c(=O)c(-c3ccc4c(c3)OCO4)c(C(F)(F)F)oc2cc1O,,,,Activity [1]: inactive
COc1cc(OC)cc(-c2coc3cc(O)ccc3c2=O)c1,116,4.8,25.3,"EC50 [6]: 18.9 µM; EC50 [7]: 24.6 µM; viability at 48 h, 10 µM [8]: > 80%; viability at 48 h, 50 µM [9]: > 67%"
COc1ccc(/C=C/C(=O)c2ccc(O)cc2O)cc1,2.6,,,

Compound,fold change (FC) [1],fold change (FC) [2],fold change (FC) [3],further results
COc1cc(-c2coc3cc(O)ccc3c2=O)cc(OC)c1OC,,,,Activity [1]: inactive
O=c1c(O)c(-c2ccc(O)cc2)oc2cc(O)cc(O)c12,3.5,1.8,2.6,fold change (FC) [4]: 7.6
COc1ccc(-c2coc3cc(O)ccc3c2=O)cc1OC,10.5,,,
CCc1cc2c(=O)c(-c3ccc4c(c3)OCO4)coc2cc1O,12.7,,,
O=c1c(-c2ccc3c(c2)OCO3)coc2cc(O)ccc12 [PSEUDOBAPTOGENIN],38.5,5.6,11.7,"EC50 [6]: 26.9 µM; EC50 [7]: 8.9 µM; viability at 48 h, 10 µM [8]: > 90%; viability at 48 h, 100 µM [5]: > 60%; viability at 48 h, 50 µM [9]: > 67%"
O=c1c(-c2ccc3c(c2)OCO3)coc2cc(OC3CCCCO3)ccc12 (stereo not drawn),9.4,,,
O=c1cc(-c2ccc(O)cc2)oc2ccc(O)cc12,5,2.6,3.5,
COc1cc(-c2cc(=O)c3c(O)cc(O)cc3o2)ccc1O,2.2,1.1,1.3,
O=c1c(-c2ccc3c(c2)OCCO3)coc2cc(O)ccc12,11.3,,,
O=c1c(-c2ccc(O)cc2)coc2cc(O)c(O)cc12,4.4,1.8,4,
O=c1c(-c2cc(O)cc(O)c2)coc2cc(O)ccc12,7.4,,,
O=c1cc(-c2ccc(O)cc2)oc2cc(O)cc(O)c12,5.4,2,2.3,fold change (FC) [4]: 8.13
O=c1c(-c2ccc3c(c2)OCCO3)coc2cc(OC3CCCCO3)ccc12 (stereo not drawn),2,2.5,3.3,
O=C(/C=C/c1ccc(O)cc1)c1ccc(O)cc1O,1.3,,,
O=c1c(-c2ccc(Cl)cc2)coc2cc(O)ccc12,2.6,,,
Oc1ccc(-c2n[nH]cc2-c2ccc3c(c2)OCO3)c(O)c1,,,,Activity [1]: inactive
O=c1cc(-c2ccc(O)cc2)oc2cc(O)ccc12,5,1.5,2.6,
COc1cc(-c2coc3cc(OC4CCCCO4)ccc3c2=O)cc(OC)c1OC (stereo not drawn),2.3,,,
O=c1cc(-c2ccc(O)c(O)c2)oc2ccccc12,5,2.8,7.7,
CCc1cc2c(=O)c(-c3ccc4c(c3)OCO4)c(C)oc2cc1OCC(=O)O,2.3,,,

Compound,fold change (FC) [1],fold change (FC) [2],fold change (FC) [3],further results
CN(CCOc1ccc(CC2SC(=O)NC2=O)cc1)c1ccccn1 (stereo not drawn) [ROSIGLITAZONE],,,,"viability at 48 h, 100 µM [5]: 46%"
COc1cccc(/C=C/C(=O)c2ccc(O)cc2O)c1,2.1,,,
O=c1c(-c2cccc(OC(F)(F)F)c2)coc2cc(O)ccc12,2.1,,,
COc1ccc([C@@H]2CC(=O)c3c(O)cc(O)cc3O2)cc1O,3.8,1.9,2,
COc1ccc(-c2cc(=O)c3c(O)cc(O)cc3o2)cc1,7.7,2.3,5.2,
O=c1c(-c2ccc(O)cc2)coc2cc(O)ccc12,9.6,6.2,13.4,
O=c1cc(-c2cccc(O)c2)oc2cc(O)ccc12,6.3,8.2,14.8,
O=c1c(-c2cc(F)c(F)c(F)c2)coc2cc(O)ccc12,1.4,,,
O=c1c(-c2ccc(O)c(O)c2)coc2cc(O)ccc12,7.5,,,
COc1ccc(-c2c(-c3ccc(O)cc3O)n[nH]c2C)cc1,2.2,,,
O=c1c(-c2ccc(O)cc2)coc2cc(O)cc(O)c12,3.4,,,
Oc1ccc(-c2n[nH]c(C(F)(F)F)c2-c2ccc(F)cc2)c(O)c1,3.9,,,
COc1ccc(/C=C/C(=O)c2ccc(O)cc2O)cc1OC,3.5,,,
COc1ccc(-c2coc3cc(O)ccc3c2=O)cc1,12.8,7.5,7.8,
O=c1cc(-c2ccc(O)cc2)oc2cccc(O)c12,8.9,2.4,3.7,
COc1ccccc1/C=C/C(=O)c1ccc(O)cc1O,1.1,,,
O=c1c(-c2ccc(F)cc2)coc2cc(O)ccc12,148,8.6,28.7,"EC50 [6]: 15.4 µM; EC50 [7]: 33.1 µM; viability at 48 h, 50 µM [9]: > 67%"
Cc1[nH]nc(-c2ccc(O)cc2O)c1-c1ccc(F)cc1,5.3,,,
O=c1c(-c2ccc(C(F)(F)F)cc2)coc2cc(O)ccc12,4.4,,,
